ChEMBL document CHEMBL3804796, “Discovery of Novel 3,3-Disubstituted Piperidines as Orally Bioavailable, Potent, and Efficacious HDM2-p53 Inhibitors” (ACS Med Chem Lett, 2016)
Converted amounts (≈) assume the structure as drawn. The source made the active and inactive calls. No cut-off for these calls is given here.

Legend:
[1] = target: Tumour suppressor p53/oncoprotein Mdm2 (Homo sapiens, UniProt Q00987); experiment: Inhibition of human recombinant His-tagged MDM2 (1 to 118 residues) interaction with FAM-tagged p53-based peptide (unknown origin) incubated for 15 mins by fluorescence polarization assay; type: protein assay
[2] = Antiproliferative activity against human HCT116 cells expressing wild type p53 after 72 hrs by CellTitre-Glo assay; type: functional, cell-based; conditions: HCT-116, 72 h
Method in brief: (§1)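 Cancer cell lines of known p53 coding-region status (checked by direct sequencing) were exposed to the compound for 72 h. Viability was read with CellTiter-Glo, and the IC50 was taken from these readings.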

SK-UT-1 = experiment: Antiproliferative activity against human SK-UT-1 cells harboring mutant p53 after 72 hrs by CellTitre-Glo assay; type: functional, cell-based; conditions: SK-UT-1, 72 h; method in brief: as §1
[3] = Antiproliferative activity against p53 null human H1299 cells after 72 hrs by CellTitre-Glo assay; type: functional, cell-based; conditions: NCI-H1299, 72 h; method in brief: as §1
SJSA-1 [4] = experiment: Induction of apoptosis in human SJSA1 cells assessed as caspase 3/7 activation; type: functional, cell-based
SJSA-1 [5] = experiment: Selectivity ratio of IC50 for human SK-UT-1 cells harboring mutant p53 to IC50 for human SJSA1 cells expressing wild type p53; type: functional
Method in brief: (§2)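 Ratio of two IC50s, each from a 72 h CellTiter-Glo viability assay. p53 coding-region status was confirmed by direct sequencing. The ratio is p53-mutant (SK-UT-1) or p53-null (H1299) IC50 divided by wild-type p53 (SJSA-1 or HCT116) IC50.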

SJSA-1 [6] = experiment: Selectivity ratio of IC50 for p53 null human H1299 cells to IC50 for human SJSA1 cells expressing wild type p53; type: functional; method in brief: as §2
[7] = Solubility of compound in pH 7.4 phosphate buffer; type: physicochemical
[8] = Intrinsic clearance in human liver microsomes; type: ADME; conditions: read-out: CLH
Mus musculus [9] = experiment: Dose normalized AUC (0 to 24 hrs) in mouse at 1 mg/kg, po administered as single dose; type: ADME, organism-based; conditions: in vivo
Method in brief: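 Single oral dose of 1 mg/kg. Vehicle was 20% HPBCD for mouse and 0.4% HPMC for dog and monkey. Plasma AUC over 0–24 h, dose-normalized, reported in μM·h.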

HCT-116 = experiment: Selectivity ratio of IC50 for human SK-UT-1 cells harboring mutant p53 to IC50 for human HCT116 cells expressing wild type p53; type: functional; method in brief: as §2
[10] = Clearance in dog at 1 mg/kg, iv; type: ADME, organism-based, Canis lupus familiaris; conditions: in vivo
Cytochrome P450 3A4 = Cytochrome P450 3A4 (Homo sapiens, UniProt P08684); experiment: Inhibition of CYP3A4 (unknown origin); type: ADME
Cytochrome P450 2D6 = Cytochrome P450 2D6 (Homo sapiens, UniProt P10635); experiment: Inhibition of CYP2D6 (unknown origin); type: ADME
Cytochrome P450 2C9 = Cytochrome P450 2C9 (Homo sapiens, UniProt P11712); experiment: Inhibition of CYP2C9 (unknown origin); type: ADME
Cytochrome P450 1A2 = Cytochrome P450 1A2 (Homo sapiens, UniProt P05177); experiment: Inhibition of CYP1A2 (unknown origin); type: ADME
[11] = Fraction unbound in human plasma; type: ADME, cell-free
[12] = Fraction unbound in dog plasma; type: ADME, cell-free, Canis lupus familiaris
hERG (KCNH2) = hERG (KCNH2) (Homo sapiens, UniProt Q12809); experiment: Inhibition of human ERG at 6 uM relative to control
Method in brief: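 hERG inhibition measured by voltage clamp at 6 μM compound.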

[13] = Antitumor activity against human SJSA1 cells xenografted in nude mouse assessed as tumor growth inhibition at 50 mg/kg, po qd administered with cycle of 3 days on, 4 days off for 30 days relative to control; type: functional; conditions: SJSA-1, po, read-out: TGI
Method in brief: (§3)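 Nude mice bearing SJSA-1 osteosarcoma xenografts, n = 5 per group. Oral dosing in 20% HPBCD, given either intermittently (daily, 3 days on/4 days off) or continuously daily. Body weight was monitored against a vehicle control group.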

[14] = Antitumor activity against human SJSA1 cells xenografted in nude mouse assessed as tumor growth inhibition at 100 mg/kg, po qd administered with cycle of 3 days on, 4 days off for 30 days relative to control; type: functional; conditions: SJSA-1, po, read-out: TGI; method in brief: as §3
Mus musculus [15] = experiment: Toxicity in nude mouse xenografted with human SJSA1 cells assessed as body weight loss at 100 to 200 mg/kg, po qd continuously for 30 days; type: organism-based, SJSA-1; conditions: in vivo, 720 h
Method in brief: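 Nude mice bearing SJSA-1 osteosarcoma xenografts, n = 5 per group. Dosing was oral in 20% HPBCD, either continuous daily at 100 and 200 mpk or intermittent (daily for 3 days on, 4 days off). Body weight was compared against a vehicle-control group.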

A549 = experiment: Antitumor activity against human A549 cells xenografted in nude mouse assessed as tumor growth inhibition at 100 mg/kg, po qd administered with cycle of 3 days on, 4 days off for 30 days relative to control; type: functional; conditions: read-out: TGI
Method in brief: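 Mice bearing A549 NSCLC xenografts. The test agent was given orally, either daily or intermittently (daily for 3 days, then 4 days off). Paclitaxel was given at 20 mg/kg ip weekly, alone or in combination. Read-out was tumor growth inhibition.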

MES-SA = experiment: Antiproliferative activity against human MES-SA cells expressing wild type p53 after 72 hrs by CellTitre-Glo assay; type: functional, cell-based
Method in brief: (§4)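 Cell lines exposed to compound for 72 h; viability read by CellTiter-Glo and IC50 derived. p53 coding-region mutation status of each line established by direct sequencing.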

A498 = experiment: Antiproliferative activity against human A498 cells expressing wild type p53 after 72 hrs by CellTitre-Glo assay; type: functional, cell-based; method in brief: as §4
CWR22R = experiment: Antiproliferative activity against human 22Rv1 cells expressing wild type p53 after 72 hrs by CellTitre-Glo assay; type: functional, cell-based; method in brief: as §4
ZR-75-1 = experiment: Antiproliferative activity against human ZR-75-1 cells expressing wild type p53 after 72 hrs by CellTitre-Glo assay; type: functional, cell-based; method in brief: as §4
A2780 [16] = experiment: Antiproliferative activity against human A2780 cells expressing wild type p53 after 72 hrs by CellTitre-Glo assay; type: functional, cell-based; method in brief: as §4
BC1 = experiment: Antiproliferative activity against human BC1 cells expressing wild type p53 after 72 hrs by CellTitre-Glo assay; type: functional, cell-based; method in brief: as §4
EOL1 = experiment: Antiproliferative activity against human EOL-1 cells expressing wild type p53 after 72 hrs by CellTitre-Glo assay; type: functional, cell-based; method in brief: as §4
Daudi = experiment: Antiproliferative activity against human Daudi cells expressing wild type p53 after 72 hrs by CellTitre-Glo assay; type: functional, cell-based; method in brief: as §4
CESS = experiment: Antiproliferative activity against human CESS cells expressing wild type p53 after 72 hrs by CellTitre-Glo assay; type: functional, cell-based; method in brief: as §4
A2780 [17] = experiment: Antitumor activity against human A2780 cells xenografted in nude mouse harboring wild type p53 assessed as tumor growth inhibition at 50 mg/kg, po bid continuously for 15 days coadministered with 40 mg/kg, ip, once weekly docetaxel relative to control; type: functional
Method in brief: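 Wild-type p53 mice bearing A2780 ovarian xenografts. The test agent was given at 50 mg/kg orally twice daily, continuously. Docetaxel was given at 40 mg/kg ip weekly, twice in total. Each was given alone and in combination. Read-out was tumor growth inhibition.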

MOLM-13 = experiment: Antiproliferative activity against human MOLM13 cells expressing wild type p53 after 72 hrs by CellTitre-Glo assay; type: functional, cell-based; method in brief: as §4
NALM-6 = experiment: Antiproliferative activity against human NALM6 cells expressing wild type p53 after 72 hrs by CellTitre-Glo assay; type: functional, cell-based; method in brief: as §4

Chain of hERG (KCNH2) (Q12809 whole entry): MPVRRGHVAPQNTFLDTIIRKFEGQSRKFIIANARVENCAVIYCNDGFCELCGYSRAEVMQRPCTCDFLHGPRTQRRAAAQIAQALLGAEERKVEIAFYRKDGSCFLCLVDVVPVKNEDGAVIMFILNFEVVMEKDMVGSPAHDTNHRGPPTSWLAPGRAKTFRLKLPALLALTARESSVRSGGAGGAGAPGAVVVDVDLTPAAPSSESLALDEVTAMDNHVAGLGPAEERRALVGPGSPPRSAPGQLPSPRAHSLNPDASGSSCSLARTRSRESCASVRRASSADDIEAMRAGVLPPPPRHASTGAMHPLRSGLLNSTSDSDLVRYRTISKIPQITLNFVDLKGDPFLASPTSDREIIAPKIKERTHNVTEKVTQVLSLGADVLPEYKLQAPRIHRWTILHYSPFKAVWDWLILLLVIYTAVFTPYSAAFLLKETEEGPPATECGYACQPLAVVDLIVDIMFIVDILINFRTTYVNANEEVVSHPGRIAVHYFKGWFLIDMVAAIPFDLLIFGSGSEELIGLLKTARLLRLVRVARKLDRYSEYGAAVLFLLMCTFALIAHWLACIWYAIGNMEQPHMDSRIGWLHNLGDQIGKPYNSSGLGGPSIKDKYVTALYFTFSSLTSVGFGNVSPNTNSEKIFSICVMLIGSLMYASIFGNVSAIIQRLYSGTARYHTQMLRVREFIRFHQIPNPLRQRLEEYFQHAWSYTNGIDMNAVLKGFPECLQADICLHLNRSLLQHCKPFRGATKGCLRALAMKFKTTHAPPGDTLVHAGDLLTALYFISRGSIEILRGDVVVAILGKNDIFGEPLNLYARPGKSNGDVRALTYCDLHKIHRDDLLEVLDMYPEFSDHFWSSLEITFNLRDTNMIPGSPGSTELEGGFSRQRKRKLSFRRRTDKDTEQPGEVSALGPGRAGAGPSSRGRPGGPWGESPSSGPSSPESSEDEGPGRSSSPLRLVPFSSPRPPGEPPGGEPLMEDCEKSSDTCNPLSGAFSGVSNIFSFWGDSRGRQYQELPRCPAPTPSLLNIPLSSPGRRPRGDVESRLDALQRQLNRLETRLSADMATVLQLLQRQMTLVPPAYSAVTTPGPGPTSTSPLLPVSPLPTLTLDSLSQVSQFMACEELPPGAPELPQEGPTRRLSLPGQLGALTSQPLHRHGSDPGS
Chain of Cytochrome P450 1A2 (P05177 whole entry): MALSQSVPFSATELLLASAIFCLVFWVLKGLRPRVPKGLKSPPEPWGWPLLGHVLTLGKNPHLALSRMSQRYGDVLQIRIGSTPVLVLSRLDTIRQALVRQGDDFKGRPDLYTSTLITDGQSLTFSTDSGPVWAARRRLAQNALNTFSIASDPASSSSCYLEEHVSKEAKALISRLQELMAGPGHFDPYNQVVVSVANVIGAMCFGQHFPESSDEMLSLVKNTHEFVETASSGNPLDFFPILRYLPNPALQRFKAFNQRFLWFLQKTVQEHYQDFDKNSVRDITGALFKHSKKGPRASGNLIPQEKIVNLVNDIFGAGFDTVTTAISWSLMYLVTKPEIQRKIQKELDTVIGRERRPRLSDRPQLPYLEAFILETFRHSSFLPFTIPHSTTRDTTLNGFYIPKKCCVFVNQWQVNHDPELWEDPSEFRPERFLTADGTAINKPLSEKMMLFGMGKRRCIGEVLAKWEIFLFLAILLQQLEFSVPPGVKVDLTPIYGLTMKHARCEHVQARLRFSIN
Chain of Cytochrome P450 2D6 (P10635 whole entry): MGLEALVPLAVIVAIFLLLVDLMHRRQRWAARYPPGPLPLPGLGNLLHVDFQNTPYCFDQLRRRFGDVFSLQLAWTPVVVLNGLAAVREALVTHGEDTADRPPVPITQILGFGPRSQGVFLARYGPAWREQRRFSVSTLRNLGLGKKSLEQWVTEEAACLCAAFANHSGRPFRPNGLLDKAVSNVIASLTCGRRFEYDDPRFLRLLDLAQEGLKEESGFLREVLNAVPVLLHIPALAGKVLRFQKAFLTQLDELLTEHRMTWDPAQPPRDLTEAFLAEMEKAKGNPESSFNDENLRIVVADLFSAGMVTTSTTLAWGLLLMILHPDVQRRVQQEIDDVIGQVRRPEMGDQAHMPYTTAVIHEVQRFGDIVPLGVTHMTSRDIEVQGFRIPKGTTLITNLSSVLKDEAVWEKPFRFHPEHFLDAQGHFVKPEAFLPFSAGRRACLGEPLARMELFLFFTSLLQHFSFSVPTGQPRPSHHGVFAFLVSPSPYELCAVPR
Chain of Cytochrome P450 2C9 (P11712 whole entry): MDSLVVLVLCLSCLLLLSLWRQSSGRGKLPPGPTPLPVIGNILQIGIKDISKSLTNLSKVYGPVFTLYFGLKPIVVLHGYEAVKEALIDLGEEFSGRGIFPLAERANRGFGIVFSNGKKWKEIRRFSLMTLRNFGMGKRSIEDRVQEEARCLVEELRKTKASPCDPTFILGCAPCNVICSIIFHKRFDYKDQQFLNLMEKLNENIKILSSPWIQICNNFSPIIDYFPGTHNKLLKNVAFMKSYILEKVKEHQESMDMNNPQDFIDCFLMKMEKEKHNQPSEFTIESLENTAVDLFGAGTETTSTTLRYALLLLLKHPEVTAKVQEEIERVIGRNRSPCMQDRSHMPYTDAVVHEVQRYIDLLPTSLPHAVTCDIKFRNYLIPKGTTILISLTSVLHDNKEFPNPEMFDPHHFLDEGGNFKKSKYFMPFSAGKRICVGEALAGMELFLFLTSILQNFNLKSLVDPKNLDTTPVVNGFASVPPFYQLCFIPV
Chain of Cytochrome P450 3A4 (P08684 whole entry): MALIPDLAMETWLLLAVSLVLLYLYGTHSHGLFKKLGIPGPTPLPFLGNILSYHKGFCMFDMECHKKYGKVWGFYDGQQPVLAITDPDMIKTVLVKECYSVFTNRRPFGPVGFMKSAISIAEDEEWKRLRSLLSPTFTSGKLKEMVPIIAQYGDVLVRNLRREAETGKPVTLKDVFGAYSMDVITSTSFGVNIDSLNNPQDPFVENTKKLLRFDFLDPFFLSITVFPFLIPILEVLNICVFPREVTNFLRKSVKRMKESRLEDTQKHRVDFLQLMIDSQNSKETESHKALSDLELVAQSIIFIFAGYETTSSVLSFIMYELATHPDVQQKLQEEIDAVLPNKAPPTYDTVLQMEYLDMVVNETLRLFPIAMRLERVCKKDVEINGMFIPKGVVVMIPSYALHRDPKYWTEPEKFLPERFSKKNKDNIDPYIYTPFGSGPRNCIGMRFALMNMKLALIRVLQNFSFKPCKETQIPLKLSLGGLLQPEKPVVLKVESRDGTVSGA
Chain of Tumour suppressor p53/oncoprotein Mdm2 (P04637 whole entry, the tested form may be a part): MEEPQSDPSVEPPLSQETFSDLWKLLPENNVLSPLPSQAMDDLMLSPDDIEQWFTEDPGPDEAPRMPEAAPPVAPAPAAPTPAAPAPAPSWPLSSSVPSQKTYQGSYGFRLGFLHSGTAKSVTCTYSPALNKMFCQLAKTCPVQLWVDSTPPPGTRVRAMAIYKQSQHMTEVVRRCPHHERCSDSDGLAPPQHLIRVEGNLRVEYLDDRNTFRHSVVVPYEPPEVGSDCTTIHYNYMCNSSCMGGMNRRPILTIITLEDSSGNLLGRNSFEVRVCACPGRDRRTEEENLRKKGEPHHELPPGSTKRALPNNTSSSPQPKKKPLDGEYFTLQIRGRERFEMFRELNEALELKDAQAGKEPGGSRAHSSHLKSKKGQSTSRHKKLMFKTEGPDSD
Chain of Tumour suppressor p53/oncoprotein Mdm2 (Q00987 whole entry, the tested form may be a part): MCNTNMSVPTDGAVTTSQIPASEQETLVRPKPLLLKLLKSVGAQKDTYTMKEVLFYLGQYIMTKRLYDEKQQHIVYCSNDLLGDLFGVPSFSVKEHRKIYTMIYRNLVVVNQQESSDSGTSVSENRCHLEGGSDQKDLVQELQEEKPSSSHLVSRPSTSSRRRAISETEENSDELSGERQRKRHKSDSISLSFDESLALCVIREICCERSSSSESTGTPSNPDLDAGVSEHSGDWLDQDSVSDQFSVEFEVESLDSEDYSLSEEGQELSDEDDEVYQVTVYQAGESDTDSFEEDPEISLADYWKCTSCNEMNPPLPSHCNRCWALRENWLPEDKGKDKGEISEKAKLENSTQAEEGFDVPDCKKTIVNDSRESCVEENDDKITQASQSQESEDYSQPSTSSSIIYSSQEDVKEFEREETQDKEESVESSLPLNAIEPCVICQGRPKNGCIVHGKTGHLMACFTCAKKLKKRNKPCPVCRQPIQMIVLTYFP

## CCC[C@H]1N(C(=O)c2cnccc2C(F)(F)F)CCC[C@@]1(Oc1csc(C(F)(F)F)c1)C(=O)N1CCN(c2ccccc2OCCCC(=O)O)CC1
[1]
  IC50: 7 nM
[2]
  IC50: 180 nM
SK-UT-1
  IC50: > 50 µM
[3]
  IC50: > 50 µM
SJSA-1 [4]
  IC50: 90 nM
SJSA-1 [5]
  Ratio IC50: >500
SJSA-1 [6]
  Ratio IC50: >500
[7]
  solubility: 100 µM (≈ 75.7 µg/mL)
[8]
  CLint scaled: 3 mL/min/kg
Mus musculus [9]
  AUC/dose: 0.1 µM·h
HCT-116
  Ratio IC50: >500
[10]
  clearance: 4.1 mL/min/kg
Cytochrome P450 3A4
  IC50: > 50 µM
Cytochrome P450 2D6
  IC50: > 50 µM
Cytochrome P450 2C9
  IC50: > 50 µM
Cytochrome P450 1A2
  IC50: > 50 µM
[11]
  fraction unbound: 0.04
[12]
  fraction unbound: 0.02
hERG (KCNH2)
  inhibition at 6 µM: 20%
[13]
  inhibition in vivo at 50 mg/kg: 92%
[14]
  inhibition in vivo at 100 mg/kg: 31%
Mus musculus [15]
  Activity: Non-toxic
A549
  inhibition in vivo at 100 mg/kg: 27%
MES-SA
  Activity: Active
A498
  Activity: Active
CWR22R
  Activity: Active
ZR-75-1
  Activity: Active
A2780 [16]
  Activity: Active
BC1
  Activity: Active
EOL1
  Activity: Active
Daudi
  Activity: Active
CESS
  Activity: Active
A2780 [17]
  TGI: 81%
MOLM-13
  Activity: Active
NALM-6
  Activity: Active
